Measurements from ChEMBL document CHEMBL3871276, “Synthesis, antiamoebic and molecular docking studies of furan-thiazolidinone hybrids” (Eur J Med Chem, 2016).

Columns and labels:
Entamoeba histolytica = experiment: Antiamoebic activity against Entamoeba histolytica HM-1:IMSS trophozoites after 72 hrs by eosin staining based microdilution method; type: functional
In short: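 Trophozoites grown in Diamond TYIS-33 medium. Compounds in DMSO, 1 mg/mL stock, two-fold serial dilutions. 1.7 x 10⁴ organisms/well, plate gassed with nitrogen 10 min, 37 °C for 72 h. Wells washed with 0.9% NaCl, fixed with methanol, stained with 0.5% eosin for 15 min, dye released with 0.1 N NaOH, OD 490 nm. IC50 from linear regression of % inhibition vs log dose. Triplicate wells, repeated thrice.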

Thioredoxin reductase = biological target: T1, Thioredoxin reductase (Entamoeba histolytica, UniProt C4LW95); experiment: Inhibition of Entamoeba histolytica thioredoxin reductase
T1 sequence (C4LW95 whole entry): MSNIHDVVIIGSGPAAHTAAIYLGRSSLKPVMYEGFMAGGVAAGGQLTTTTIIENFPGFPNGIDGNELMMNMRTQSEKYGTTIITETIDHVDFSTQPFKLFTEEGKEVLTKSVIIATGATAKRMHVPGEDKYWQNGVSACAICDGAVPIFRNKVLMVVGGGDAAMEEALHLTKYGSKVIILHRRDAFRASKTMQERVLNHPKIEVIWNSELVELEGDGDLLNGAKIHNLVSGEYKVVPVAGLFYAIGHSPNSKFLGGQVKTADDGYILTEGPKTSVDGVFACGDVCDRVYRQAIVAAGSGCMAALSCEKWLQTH

[1] = Inhibition of Entamoeba histolytica O-acetyl-L-serine sulfohydrolase preincubated with enzyme followed by TNB substrate addition measured after 30 mins by UV-Visible spectrophotometric method; details: in the assay text read “OAS substrate” for “TNB substrate”
In short: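 Recombinant EhOASS (90 μg) in 100 mM HEPES pH 7.0 with […], inhibitor 0.25–500 μM, preincubated 30 min at room temperature. Reaction started with O-acetyl-L-serine. TNB disappearance followed at 412 nm. % decrease in activity taken relative to the uninhibited reaction. IC50 from % inhibition vs log inhibitor concentration.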

[2] = Cytotoxicity against CHO cells assessed as reduction in cell viability after 72 hrs by MTT assay; type: toxicity, cell-based, Cricetulus griseus; details: for IC50 at 72 h: Chinese hamster, CHO cells; for Activity: chinese hamster, cho, 72 h
In short: (§1)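 Chinese hamster ovary cells in RPMI with 10% FBS and 1% penicillin-streptomycin-neomycin. 5,000 cells/well, in triplicate, exposed to compound or vehicle DMSO at 37 °C, 5% CO2 for 48 h or 72 h. MTT (5 mg/mL in PBS) added for 4 h, formazan dissolved in DMSO, absorbance at 570 nm. Viability expressed as % of DMSO control.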

[3] = Cytotoxicity against CHO cells assessed as reduction in cell viability at 2.5 to 50 uM after 48 hrs by MTT assay; type: toxicity, cell-based, Cricetulus griseus; details: chinese hamster; in short: as §1
[4] = Cytotoxicity against CHO cells assessed as reduction in cell viability at 100 uM after 48 hrs by MTT assay; type: toxicity, cell-based, Cricetulus griseus; details: chinese hamster; in short: as §1
[5] = Cytotoxicity against CHO cells assessed as reduction in cell viability after 48 hrs by MTT assay; type: toxicity, cell-based, Cricetulus griseus; details: for IC50 at 48 h: Chinese hamster, CHO cells; for Activity: chinese hamster, cho, 48 h; in short: as §1
[6] = Cytotoxicity against CHO cells assessed as reduction in cell viability at 2.5 to 25 uM after 72 hrs by MTT assay; type: toxicity, cell-based, Cricetulus griseus; details: chinese hamster; in short: as §1
[7] = Cytotoxicity against CHO cells assessed as reduction in cell viability at 50 uM after 72 hrs by MTT assay; type: toxicity, cell-based, Cricetulus griseus; details: chinese hamster; in short: as §1

IC50 (Entamoeba histolytica) [µM] | Ki (Thioredoxin reductase) [µM] | Ki [1] [µM] | Structure (SMILES) | IC50 at 72 h [2] [µM] | Activity [2] | Activity [3] | Activity [4] | IC50 at 48 h [5] [µM] | Activity [5] | Activity [6] | Activity [7]
8.22 | – | – | S=C(NCc1ccco1)Nc1ccccc1 | – | – | – | – | – | – | – | –
2.97 | 27 | 343 | O=C1/C(=C/c2ccc3c(c2)OCO3)S/C(=N\c2ccccc2)N1Cc1ccco1 | – | – | – | – | – | – | – | –
2.03 | 4.66 | 149 | CCOc1ccc(/C=C2\S/C(=N\c3ccccc3)N(Cc3ccco3)C2=O)cc1 | – | – | – | – | – | – | – | –
0.47 | 0.68 | – | COc1ccc(/C=C2\S/C(=N\c3ccccc3)N(Cc3ccco3)C2=O)cc1OC | > 250 | Dose-dependent effect | Non-Toxic | Non-Toxic | > 400 | Dose-dependent effect | Non-Toxic | Non-Toxic
– | – | 25.6 | O=C(CSc1nc(O)cc(=O)[nH]1)c1c[nH]c2ccccc12 | – | – | – | – | – | – | – | –
0.27 | 0.39 | – | O=C1/C(=C/c2ccccn2)S/C(=N\c2ccccc2)N1Cc1ccco1 | > 250 | Dose-dependent effect | Non-Toxic | Non-Toxic | > 400 | Dose-dependent effect | Non-Toxic | Non-Toxic
1.48 | 2.82 | – | Cc1ccc(/C=C2\S/C(=N\c3ccccc3)N(Cc3ccco3)C2=O)cc1 | 185 | Dose-dependent effect | Non-Toxic | – | 421 | Dose-dependent effect | Non-Toxic | –
1.35 | 2.07 | – | COc1ccc(/C=C2\S/C(=N\c3ccccc3)N(Cc3ccco3)C2=O)cc1 | > 250 | Dose-dependent effect | Non-Toxic | – | > 400 | Dose-dependent effect | Non-Toxic | –
3.57 | 337 | 2240 | O=C1CS/C(=N\c2ccccc2)N1Cc1ccco1 | – | – | – | – | – | – | – | –
2.25 | 10.9 | 58 | O=C1/C(=C/c2ccccc2)S/C(=N\c2ccccc2)N1Cc1ccco1 | – | – | – | – | – | – | – | –
1.24 | 1.05 | – | COc1cc(/C=C2\S/C(=N\c3ccccc3)N(Cc3ccco3)C2=O)cc(OC)c1OC | > 250 | Dose-dependent effect | Non-Toxic | – | > 400 | Dose-dependent effect | Non-Toxic | –
2.87 | 16.1 | 98.6 | O=C1/C(=C/c2ccc([N+](=O)[O-])cc2)S/C(=N\c2ccccc2)N1Cc1ccco1 | – | – | – | – | – | – | – | –
2.2 | 5.68 | 54.8 | CC(C)Oc1ccc(/C=C2\S/C(=N\c3ccccc3)N(Cc3ccco3)C2=O)cc1 | – | – | – | – | – | – | – | –
0.67 | 0.69 | – | COc1ccc(OC)c(/C=C2\S/C(=N\c3ccccc3)N(Cc3ccco3)C2=O)c1 | > 250 | Dose-dependent effect | Non-Toxic | Non-Toxic | > 400 | Dose-dependent effect | Non-Toxic | Non-Toxic
2.33 | 6.23 | 84.3 | O=C1/C(=C/c2ccc(Cl)cc2)S/C(=N\c2ccccc2)N1Cc1ccco1 | – | – | – | – | – | – | – | –
1.04 | 0.73 | – | O=C1/C(=C/c2ccc(O)cc2)S/C(=N\c2ccccc2)N1Cc1ccco1 | > 250 | Dose-dependent effect | Non-Toxic | – | 400 | Dose-dependent effect | Non-Toxic | –
1.95 | 3.56 | 46.8 | O=C1/C(=C/c2cccc([N+](=O)[O-])c2)S/C(=N\c2ccccc2)N1Cc1ccco1 | – | – | – | – | – | – | – | –
1.95 | 3.16 | 45.8 | O=C1/C(=C/c2cccc(Cl)c2)S/C(=N\c2ccccc2)N1Cc1ccco1 | – | – | – | – | – | – | – | –
– | 2.88 | – | Cc1ncc([N+](=O)[O-])n1CCn1cc(-c2ccccn2)nn1 | – | – | – | – | – | – | – | –
– | 3.3 | 42.6 | Cc1ncc([N+](=O)[O-])n1CCO [METRONIDAZOLE] | 280 | – | Non-Toxic | – | > 400 | – | Non-Toxic | –
